Screens deposited in PubChem BioAssay by several laboratories.
Rows were chosen to be rich in hits. Some 1.8% of all compounds tested hit in one or more screens of this group.
TDP2 absorb = blocks human TDP2 phosphodiesterase activity; recombinant TDP2, T5PNP hydrolysis, p-nitrophenol absorbance 415 nm; inhibition, % at 12.8 µM; 0.34% of 370,000 active; AID 720702;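 active = inhibition above the mean of all tested compounds plus 3 SD, set per campaign, cut at about 25% in these data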;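 note: 0% = DMSO with enzyme and 100% = buffer with substrate but no TDP2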
Target sequence (O95551 whole entry, looked up): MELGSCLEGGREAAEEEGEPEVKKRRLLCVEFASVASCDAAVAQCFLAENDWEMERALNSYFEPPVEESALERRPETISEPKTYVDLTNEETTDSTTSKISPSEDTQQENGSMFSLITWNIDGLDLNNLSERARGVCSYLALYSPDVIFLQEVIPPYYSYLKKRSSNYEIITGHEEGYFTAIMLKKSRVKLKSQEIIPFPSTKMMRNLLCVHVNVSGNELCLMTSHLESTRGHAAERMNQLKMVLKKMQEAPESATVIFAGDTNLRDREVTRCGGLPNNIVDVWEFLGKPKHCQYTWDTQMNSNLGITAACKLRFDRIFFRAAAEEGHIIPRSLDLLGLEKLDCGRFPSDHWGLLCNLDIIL
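Test system: Human TDP2 enzyme | Reagent: 5 mM T5PNP | Compound dosing: 12.8 µM single point, 1% DMSO | Incubation: Enzyme reaction with compound for 2 h at 37 °C | Technique: p-Nitrophenol epi absorbance | Read-out: % inhibition relative to enzyme-containing and enzyme-free wells | Benchmarks: High control without enzyme, low control DMSO plus TDP2 | Replicates: Singlicate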
Casp6 inh = blocks human caspase-6 cleavage activity | AID 686996 | purified caspase-6, Z-VEID-R110 cleavage fluorescence | inhibition, % at 12.5 µM | 0.53% of 350,000 active | P55212;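 active = mean inhibition across replicates at least about 35%, with every replicate also reaching that limit, limit read from the data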;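 note: 0% = median of neutral control wells and 100% = no fluorescence left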
MBD2 DNA inh = inhibitors of human MBD2 binding to methylated oligonucleotide; Q9UBB5; TR-FRET; inhibition, % at 4.4 µM; 0.31% of 370,000 active; AID 686964; in the data active = inhibition above about 13%
NSD2 HMT inh = NSD2 (human) methyltransferase inhibition; inhibition, % at 12.5 µM; 0.54% of 310,000 active; O96028; NSD2 peptide methylation, AlphaScreen, 120 min; AID 743445; in the data active = inhibition above about 50%
LEDGF integ inh = blocks HIV-1 LEDGF/p75-dependent DNA integration. TR-FRET IN-LEDGF/p75 DNA integration, Eu/Cy5. inhibition, % at 3.7 µM. 0.64% of 370,000 active. AID 743269;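 active = inhibition above the screen-wide mean plus 3 SD, cut at about 13% in these data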;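 note: signal is the Cy5 over europium emission ratio at 671 and 618 nm; 0% = plate median of compound wells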
UHRF1 binding = UHRF1 methyl-DNA binding inhibition; inhibition, % at 4.4 µM; AID 687016; 0.75% of 370,000 active; UHRF1 binding to methylated oligo, TR-FRET; Q96T88; in the data active = inhibition above about 21%;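 note: UHRF1 SRA domain binding a hemimethylated CpG hairpin DNA probe; 0% = median of test compound wells and 100% = reference inhibitor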
CASP1 counter = caspase-1 (human) inhibition counter-screen; activity change, negative = inhibition, % at 35 µM; purified caspase-1, Z-YVAD-R110 cleavage fluorescence; shares compounds with Casp6 inh; 100 tested, under 10 active;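 active = compounds lowering fluorescence whose fitted half-maximal concentration is no more than twice their top tested dose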
Target sequence (P29466 whole entry, looked up): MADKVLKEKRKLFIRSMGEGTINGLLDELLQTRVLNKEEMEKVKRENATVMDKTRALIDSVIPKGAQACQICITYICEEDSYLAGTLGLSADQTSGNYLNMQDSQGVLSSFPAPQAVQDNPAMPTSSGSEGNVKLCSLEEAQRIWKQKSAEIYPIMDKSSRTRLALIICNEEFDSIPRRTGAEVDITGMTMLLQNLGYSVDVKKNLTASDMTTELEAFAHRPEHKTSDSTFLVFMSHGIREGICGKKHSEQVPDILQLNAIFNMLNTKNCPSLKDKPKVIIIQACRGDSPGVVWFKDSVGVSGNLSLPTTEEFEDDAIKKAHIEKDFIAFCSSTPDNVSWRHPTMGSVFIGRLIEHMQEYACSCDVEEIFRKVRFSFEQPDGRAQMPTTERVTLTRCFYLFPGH
TDP2 inh conf = human TDP2 inhibition, confirmation | recombinant human TDP2, absorbance read-out | AID 743263 | shares compounds with TDP2 absorb | inhibition, % at 12.8 µM | 22% of 1,100 active; in the data active = inhibition above about 25%;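 note: 0% = vehicle with enzyme and 100% = no enzyme buffer only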
IN multimer up = activates HIV-1 integrase multimerization in LEDGF counter-screen; 17% of 2,000 active; activation, % at 7.7 µM; TR-FRET HIV-1 integrase multimerization, biochemical; AID 1053131; shares compounds with LEDGF integ inh; in the data active = activation above about 8.9%
TRFRET interf = counter-screen for LEDGF/p75 integration inhibitors: TR-FRET optical interference | AID 1053135 | 2,000 tested, under 10 active | inhibition, % at 7.7 µM | shares compounds with LEDGF integ inh | TR-FRET optical interference counterscreen, HIV-1 IN multimerization;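 active = inhibition above the mean over all tested compounds plus 3 SD, which no compound reached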;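 note: 0% = integrase with antibodies and DMSO and 100% = antibodies without integrase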
IN-LEDGF confirm = confirmation of HIV-1 LEDGF/p75-dependent integration inhibitors. shares compounds with LEDGF integ inh. TR-FRET LEDGF/p75-dependent HIV-1 integration, biochemical. inhibition, % at 3.7 µM. 36% of 2,000 active; in the data active = inhibition above about 14%
* marks the source's active call; other numbers are inactive results; . = no result shown.

SMILES	TDP2 absorb	Casp6 inh	MBD2 DNA inh	NSD2 HMT inh	LEDGF integ inh	UHRF1 binding	CASP1 counter	others
Oc1cc(NCCc2cccnc2)cc2cccnc12	15.4	48.8*	-9.9	.	18.0*	-12.0	4.7	IN multimer up=2.3;TRFRET interf=-11.3;IN-LEDGF confirm=20.8*
O=C(O)CCc1ccc(-c2ccc(Br)cc2)n1CC(=O)O	4.6	47.0*	1.8	.	9.5	5.1	9.8
O=c1oc2ccccc2c2oc3cc(O)c(O)cc3c12	-13.3	43.7*	-4.3	.	4.5	-9.9	-0.2
C[C@@H]1CCCCO[C@@H](CN(C)S(=O)(=O)c2ccc(Cl)cc2)[C@H](C)CN([C@H](C)CO)C(=O)c2cc(NC(=O)Cc3ccccc3)ccc2O1	.	-1.0	.	.	.	.	.
CCOC(=O)[C@H](Cc1c[nH]c2ccccc12)NC(=O)CN=[N+]=[N-]	.	38.1*	.	.	.	.	-1.0
COc1ccccc1NC(=O)COC(=O)c1ccc([N+](=O)[O-])s1	31.6*	86.9*	5.2	0.8	16.6*	1.9	-0.2	TDP2 inh conf=24.2;IN multimer up=0.3;TRFRET interf=-1.5;IN-LEDGF confirm=44.3*
O=C(c1cccnc1)N1C[C@H]2[C@@H](c3ccccc31)[C@H](CO)N2C(=O)Nc1ccc(F)cc1	.	-1.7	.	.	.	.	.
COc1ccc(CN(C)C[C@H]2Oc3ccc(NC(=O)Nc4ccc(C(F)(F)F)cc4)cc3C(=O)N([C@@H](C)CO)C[C@H]2C)cc1	.	0.8	.	.	.	.	.
O=c1c(CO)cc(CO)cc(CO)c1O	-2.7	70.8*	-2.0	-0.1	-3.6	-1.2	0.1
NS(=O)(=O)c1ccc(NC(=O)COC(=O)c2ccc([N+](=O)[O-])s2)cc1	27.5*	91.8*	-8.4	.	6.9	1.8	4.5	TDP2 inh conf=36.0*
C[C@@H]1CN([C@H](C)CO)C(=O)c2cc(NC(=O)c3ccncc3)ccc2O[C@@H]1CN(C)S(=O)(=O)c1cccs1	.	-2.0	.	.	.	.	.
CCNC(=O)c1cc2c(c(-c3cccc(-c4cccc(F)c4)c3)n1)[C@H](CCO)N([S@@](=O)C(C)(C)C)C2	.	0.1	.	.	.	.	.
C[C@@H]1CN([C@H](C)CO)C(=O)c2cc(NC(=O)Nc3ccc4c(c3)OCO4)ccc2O[C@H]1CN(C)Cc1ccc(C(F)(F)F)cc1	.	0.8	.	.	.	.	.
COCC(=O)N1[C@H](CO)[C@@H](c2ccccc2)C12CN(C(=O)c1ccccc1)C2	.	19.9	.	.	.	.	.
O=C(C[C@H]1CC[C@H]2[C@@H](COC[C@@H](O)CN2S(=O)(=O)c2ccc(F)cc2)O1)NCc1ccc(Cl)c(Cl)c1	.	-0.5	.	.	.	.	.
C[C@@H]1CCCCO[C@H](CN(C)C(=O)C2CCCCC2)[C@H](C)CN([C@@H](C)CO)C(=O)c2cc(NC(=O)Nc3ccccc3)ccc2O1	.	-0.6	.	.	.	.	.
CN(CC(=O)Nc1c(Cl)cccc1Cl)C(=O)c1cccc(-n2cccc2)c1	15.1	41.7*	7.4	7.6	2.8	22.8*	2.5
COc1ccc(OC)c(Nc2cc3ccccc3c(=O)[nH]2)c1	67.7*	99.0*	-5.3	.	17.2*	1.0	23.0	TDP2 inh conf=60.7*;IN multimer up=5.5;TRFRET interf=-19.6;IN-LEDGF confirm=64.6*
CCCC#Cc1cnc2c(c1)C(=O)N([C@@H](C)CO)C[C@H](C)[C@@H](CN(C)C(=O)Cc1cccnc1)O2	.	3.1	.	.	.	.	.
O=C(C[C@@H]1CC[C@@H]2[C@H](COC[C@H](O)CN2Cc2ccc(Cl)cc2)O1)NCc1ccccc1Cl	.	1.9	.	.	.	.	.
CCOC(=O)[C@@H]1[C@H]2COc3cc(OC)ccc3[C@@H]2N2C(=O)N(c3cccc(C)c3)C(=O)[C@]12C	10.5	-0.9	0.4	.	-1.1	-2.0	.
CCOc1ccc2nc3cc(NCc4ccc(OC)cc4)ccc3c(N)c2c1	.	73.0*	.	-6.0	.	.	3.2
O=C1Cc2ccccc2C(=O)N1	73.4*	99.3*	4.5	.	24.8*	-2.2	-7.1
C[C@H](CO)N1C[C@H](C)[C@@H](CN(C)C(=O)Nc2ccc(C(F)(F)F)cc2)Oc2ccc(NC(=O)Cc3cn(C)c4ccccc34)cc2CC1=O	.	-8.5	.	.	.	.	.
CCCCNC(=O)c1nc(C2CCNCC2)oc1-c1cccc(C(F)(F)F)c1	-11.6	92.3*	1.0	.	5.5	18.9	-1.6
SMILES	TDP2 absorb	Casp6 inh	MBD2 DNA inh	NSD2 HMT inh	LEDGF integ inh	UHRF1 binding	CASP1 counter	others
Cc1nn(CC(=O)Nc2ccc3c(c2)nc(CCN2CCCCC2)n3C)c(=O)c2ccccc12	-4.5	-9.3	2.2	-3.6	2.8	0.3	.
Nc1ccc(Nc2ccccc2)c(S(=O)(=O)O)c1	-5.8	85.7*	2.1	93.7*	18.7*	19.5	-8.4	IN multimer up=10.5*;TRFRET interf=-52.8;IN-LEDGF confirm=10.7
O=C(C[C@H]1CC[C@H]2[C@@H](COC[C@H](O)CN2Cc2ccc(Oc3ccccc3)cc2)O1)N1CCCCC1	.	-0.8	.	.	.	.	.
COc1ccc(C(=O)OCC(=O)Nc2ncc([N+](=O)[O-])s2)cc1OC	-10.8	56.9*	0.3	-1.8	7.8	11.2	-1.6
C[C@H](CO)N1C[C@H](C)[C@H](CN(C)C(=O)Nc2ccc(F)cc2)OCCCC[C@H](C)Oc2ccc(NC(=O)Nc3ccccc3)cc2C1=O	.	-5.2	.	.	.	.	.
Cc1[nH]nc(S(=O)CC(=O)O)c1[N+](=O)[O-] (stereo not drawn)	-3.0	40.6*	0.8	-4.9	1.2	-0.1	9.2
O=C(C1CC1)N1CCCCN2[C@H](CO)[C@@H](c3ccc(C#CC4(O)CCCC4)cc3)[C@H]2C1	.	2.0	.	.	.	.	.
COc1ccc(N(CC(=O)Nc2ccc(OC)c(OC)c2)S(=O)(=O)c2ccccc2)cc1Cl	-16.0	0.6	0.5	0.8	5.8	7.1	.
COc1cc(-c2ccc(Nc3ccccc3C(=O)O)c(OC)c2)ccc1Nc1ccccc1C(=O)O	2.9	39.5*	7.5	80.2*	8.9	21.5*	-3.0
CO[C@@H]1CN(C)C(=O)c2ccc(NS(=O)(=O)c3ccc(Cl)cc3)cc2OC[C@H](C)NC[C@@H]1C	.	-0.2	.	.	.	.	.
COc1ccc(S(=O)(=O)Nc2cc(Sc3ncn[nH]3)c(O)c3ccccc23)cc1	64.9*	.	-5.5	165.1*	45.1*	1.2	2.7
O=C(O)C1Nc2c(Cl)cc(Cl)c(Cl)c2C2C=CCC12 (stereo not drawn)	-16.6	39.6*	1.1	12.9	4.4	4.7	20.9
CCCNC(=O)N1C[C@@H](O)COC[C@H]2O[C@@H](CC(=O)N3CCC(Cc4ccccc4)CC3)CC[C@@H]21	.	-0.4	.	.	.	.	.
C[C@H](CO)N1C[C@H](C)[C@@H](CN(C)C(=O)CC2CC2)Oc2ncc(C#C[C@@H](C)O)cc2C1=O	.	-2.9	.	.	.	.	.
Nc1cc2nn(-c3ccccc3)nc2cc1Cl	69.9*	98.4*	-11.6	52.2*	48.1*	-0.4	2.0	TDP2 inh conf=46.7*
